Measured values: paper PMC10617019 (Nature cell biology, 2023)

Legend:
[1] = system: RIPK1, RIPK3 and MLKL activation; test: RIPK1, RIPK3 and MLKL activation by EGLN inhibitors; assay type: cell-based, mouse; settings: MEFs; for hallmarks of RIPK1, RIPK3 and MLKL activation, inhibitor alone: immunoblotting; for concentration needed to activate RIPK1 and necroptosis: concentration series
[2] = system: pVHL interaction with RIPK1; test: pVHL-RIPK1 interaction in cells; assay type: cell-based; settings: DFO 200 μM; co-immunoprecipitation
Procedure, shortened: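 RIPK1⁻/⁻ HT-29 cells were infected with expression vectors and treated with DFO 200 μM. Immunocomplexes were washed three times (20 mM Tris pH 8.0, 100 mM NaCl, 1 mM EDTA, 0.5% NP-40), resolved by SDS-PAGE and immunoblotted.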

EGLN1 = test: in vitro hydroxylation assay with recombinant EGLN1; assay type: biochemical; settings: 37 °C, 1 h, pH 7.5, 50 μM EGLN1, 100 μM substrate; mass spectrometry
L929 cells = test: hypoxia-induced cell death, L929; assay type: cell-based; settings: 1% O2; Nec-1s 25 μM; propidium iodide uptake; n = 3
Procedure, shortened: (§1)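 HT-29 and L929 cells were held at 1% O2 with or without 25 μM Nec-1s; L929 were kept in DMEM with 10% FBS and 1% penicillin/streptomycin. Cell death was measured by propidium iodide uptake, counting PI-positive and total cells under an inverted fluorescence microscope. Values are mean ± s.d., n = 3 biological samples.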

HT-29 cells [3] = test: hypoxia-induced cell death, HT-29; assay type: cell-based; settings: 1% O2; Nec-1s 25 μM; propidium iodide uptake; n = 3
Procedure, shortened: as §1

Jurkat cells = test: hypoxia-induced cell death, Jurkat; assay type: cell-based; settings: 1% O2, 48 h; propidium iodide uptake; n = 3
Procedure, shortened: (§2)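 Jurkat, THP-1 and primary fibroblasts were exposed to 1% O2 for 48 h. Cell death was measured by propidium iodide uptake, counting PI-positive and total cells under an inverted fluorescence microscope. Values are mean ± s.d., n = 3 biological samples, compared by unpaired two-tailed t-test.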

THP-1 cells = test: hypoxia-induced cell death, THP-1; assay type: cell-based; settings: 1% O2, 48 h; propidium iodide uptake; n = 3
Procedure, shortened: as §2

[4] = system: human skin fibroblast cells; test: hypoxia-induced cell death, human skin fibroblasts; assay type: cell-based; settings: 1% O2, 48 h; primary fibroblasts; propidium iodide uptake; n = 3
Procedure, shortened: as §2

Vhl knockout MEFs = test: hypoxia-induced necroptosis in Vhl-deleted MEFs; assay type: cell-based, mouse; settings: 1% O2; Nec-1s printed as 25 M; propidium iodide uptake; n = 3
[5] = system: human RIPK1 and RIPK1-P195A mutant; test: p-RIPK1-S166 in 293T cells overexpressing WT or P195A RIPK1; assay type: cell-based; settings: overexpressed RIPK1, 10 μM Nec-1s, n = 3
primary Ripk1 P196A MEFs = test: TSZ or TNFα/SM-164-induced cell death and p-RIPK1-S166 in Ripk1 P196A MEFs; assay type: cell-based, mouse; settings: Nec-1s 20 μM, n = 3
Egln1−/− MEFs = test: TSZ- or TNFα/5z7-induced cell death, Egln1−/− MEFs; assay type: cell-based, mouse; settings: induced by TSZ or by TNFα + 5z7 (200 nM); n = 3
Procedure, shortened: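 Knockout MEFs were given TNFα 10 ng/mL + SM164 50 nM + zVAD.fmk 20 μM, or TNFα 10 ng/mL + 5z7 200 nM, each ± RIPK1-inhibitor test compound. TSZ death was read by PI uptake: PI-positive and total cells counted by fluorescence microscopy. TNFα/5z7 viability was read by ATP-Glo luminescence, background-subtracted, as % of untreated wells. n = 3 biological samples, mean ± s.d., two-way ANOVA.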

786-O cells = test: TNFα/5z7/SM-164-induced RDA in 786-O cells; assay type: cell-based; settings: Nec-1s 10 μM; TNFα 10 ng/mL; SM-164 50 nM; 5z7 500 nM; n = 3
Procedure, shortened: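 VHL-deficient 786-O cells were treated with TNFα, 5z7 and SM-164, with or without Nec-1s, for different times. Viability was read by ATP-Glo luminescence, expressed as a percentage of untreated wells after subtracting the blank-well background.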

Ripk1 P196A/P196A mice = test: Nec-1s in Ripk1 P196A/P196A mice; assay type: in vivo, mouse; settings: Nec-1s in drinking water, 7 d; n = 5-6
Vhl LKO mice (liver) = test: Nec-1s in Vhl LKO mice; assay type: in vivo, mouse; settings: Nec-1s in drinking water, 7 days; n = 6
WT RIPK1 = test: in vitro kinase assay, WT RIPK1; assay type: biochemical, human; settings: 100 μM ATP, 30 °C, 30 min, p-RIPK1-S166 immunoblot
mutant RIPK1-P195A = test: in vitro kinase assay, RIPK1-P195A; assay type: biochemical, human; settings: 100 μM ATP, 30 °C, 30 min, p-RIPK1-S166 immunoblot
MEFs [6] = test: cell death with EGLN inhibitor, MEFs; assay type: cell-based, mouse
Procedure, shortened: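 MEFs in DMEM/10% FBS/1% penicillin-streptomycin were treated with graded test compound concentrations. Cell death was measured by propidium iodide uptake, counting PI-positive versus total cells by fluorescence microscopy (mean ± s.d., n = 3 biological samples). p-RIPK1-S166 and p-MLKL-S345 were immunoblotted across the concentration series after 48 h, and at 400 μM over a time course.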

HT-29 cells [7] = test: RIPK1 activation and necroptosis by FG-4592, HT-29 cells; assay type: cell-based
Mlkl knockout cells = test: FG-4592-induced cell death in WT and Mlkl knockout cells; assay type: cell-based; settings: n = 3
[8] = system: Pro195 hydroxylation of RIPK1; test: RIPK1 Pro195/Pro196 hydroxylation in cells; assay type: cell-based; settings: high doses only
[9] = system: proline hydroxylation of RIPK1 at Pro196; test: RIPK1 Pro196 hydroxylation in mouse liver in vivo; settings: WT mouse liver; i.p. 50 or 250 mg kg^−1 every 24 h for 2 d; n = 3
MEFs [10] = test: TSZ-induced cell death with FG-4592, MEFs; assay type: cell-based, mouse; settings: FG-4592 200 μM; TNFα 10 ng/mL, SM164 50 nM, zVAD.fmk 20 μM; n = 3
Procedure, shortened: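 MEFs were given TNFα 10 ng/mL, SM164 50 nM and zVAD.fmk 20 μM, with or without test compound at 200 μM. Cell death was read by propidium iodide uptake: PI-positive and total cells were counted under an inverted fluorescence microscope. n = 3 biological independent samples, mean ± s.d., two-way ANOVA.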

[11] = system: WT and Ripk1 P196A/P196A mice; test: FG-4592 in WT and Ripk1 P196A/P196A mice; assay type: in vivo; settings: FG-4592 25 mg kg^−1 i.p., 7 days
WT mice (liver) = test: FG-4592 in vivo, WT mice: liver damage, RIPK1 activation, cell death, cytokines
monocytes = settings: cited from earlier work
cIAP1 = settings: cited from earlier work
[12] = system: RIPK1 proline hydroxylation (EGLN); test: RIPK1 proline hydroxylation in cells, pan-hydroxylation antibody; assay type: cell-based, murine; settings: MEFs with Flag-mRIPK1; CoCl2 400 μM, 16 h
Procedure, shortened: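 MEFs were transduced with a Flag-mouse RIPK1 expression vector for 24 h, then treated with CoCl2 (400 μM) for a further 16 h. Lysates were immunoprecipitated with anti-Flag and the complexes immunoblotted with an anti-pan-hydroxylation antibody. Three independent experiments were run.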

CC(=O)N(O)CCCCCNC(=O)CCC(=O)N(O)CCCCCNC(=O)CCC(=O)N(O)CCCCCN [DFO, deferoxamine]
hallmarks of RIPK1, RIPK3 and MLKL activation, inhibitor alone [1]: showed the hallmarks of RIPK1, RIPK3 and MLKL activation
concentration needed to activate RIPK1 and necroptosis [1]: Only high concentrations
pVHL interaction with RIPK1 [2]: markedly decreased pVHL interaction with RIPK1 in cells

KNGGTLYYMAPEHLNDVNAKP [synthetic RIPK1 peptide]
hydroxylation by recombinant EGLN1 (EGLN1): recombinant EGLN1 hydroxylated a synthetic RIPK1 peptide containing Pro195

CN1C(=O)NC(Cc2c[nH]c3c(Cl)cccc23)C1=O (centres unmarked) [Nec-1s, necrostatin-1s]
hypoxia-induced cell death with Nec-1s (L929 cells): decreased
hypoxia-induced cell death with Nec-1s (HT-29 cells [3]): decreased
hypoxia-induced cell death with Nec-1s (Jurkat cells): decreased
hypoxia-induced cell death with Nec-1s (THP-1 cells): decreased
hypoxia-induced cell death with Nec-1s [4]: decreased
hypoxia-induced necroptosis in Vhl-deleted MEFs with Nec-1s (Vhl knockout MEFs): could be decreased with the administration of Nec-1s
inhibition of p-RIPK1-S166 (WT and P195A RIPK1) [5]: effectively inhibited
increased cell death and RIPK1 activation with Nec-1s (primary Ripk1 P196A MEFs): both the increased cell death and RIPK1 activation were inhibited
cell death of Egln1−/− MEFs with Nec-1s (Egln1−/− MEFs): blocked the cell death of Egln1^−/− MEFs induced by either TSZ or a combination of TNFα and 5z7
RDA induced by TNFα, 5z7 and SM-164 with Nec-1s (786-O cells): could be blocked by Nec-1s
cell death and inflammation in Ripk1 P196A/P196A mice with Nec-1s (Ripk1 P196A/P196A mice): decreased cell death and inflammation in Ripk1^P196A/P196A mice
RIPK1 activation, cell death and inflammation in Vhl LKO mice (Vhl LKO mice (liver)): blocked RIPK1 activation, cell death and inflammation in Vhl hepatocyte-specific knockout mice

recombinant pVHL: purified recombinant von Hippel–Lindau protein
inhibition of RIPK1 kinase activity (WT RIPK1): could dramatically inhibit induction of the kinase activity of WT RIPK1
inhibition of RIPK1 kinase activity (mutant RIPK1-P195A): but not mutant RIPK1-P195A

Cc1nc(C(=O)NCC(=O)O)c(O)c2ccc(Oc3ccccc3)cc12 [FG-4592]
sensitization to hypoxia-induced cell death (MEFs [6]; 1% O2 with or without 200 μM FG-4592, n = 3): could sensitize cell death induced by hypoxia
RIPK1 activation and necroptosis (MEFs [6]; MEFs, relatively high concentration, up to 400 μM at indicated times, 48 h): activated RIPK1 and induced necroptosis
concentration needed to activate RIPK1 and necroptosis [1]: Only high concentrations
RIPK1 activation and necroptosis (HT-29 cells [7]; relatively high concentration): activated RIPK1 and induced necroptosis
effect of Mlkl deletion on FG-4592-induced cell death (Mlkl knockout cells): deletion of Mlkl decreased cell death induced by FG-4592 treatment
RIPK1 hydroxylation, RIPK1 activity and cell death, dose dependence [8]: led to a decrease in the hydroxylation of RIPK1 and corresponding increases in RIPK1 activity and cell death
RIPK1 Pro196 hydroxylation in vivo [9]: can also reduce the proline hydroxylation of RIPK1 at Pro196 in vivo
sensitization to TSZ-induced cell death (MEFs [10]): could sensitize cells to cell death induced by TSZ treatment
HIF pathway induction, RIPK1 activation and cell death [11]: can only induce the HIF pathway, without induction of RIPK1 activation and cell death
liver damage, TUNEL^+ cells and p-RIPK1-S166 in liver (WT mice (liver); FG-4592 250 mg kg^−1 i.p., every 24 h for 2 d): caused substantial liver damage, with a large number of TUNEL^+ cells and increased p-RIPK1-S166
RIPK1 activation or cell death in liver (WT mice (liver); FG-4592 25 or 50 mg kg^−1 i.p., n = 5): did not induce RIPK1 activation or cell death

COC(=O)CNC(=O)C(=O)OC [dimethyloxalylglycine]
RIPK1 activation and caspase-independent cell death (monocytes): induce RIPK1 activation and caspase-independent cell death in monocytes
cIAP1 expression (cIAP1): caused a decrease in cellular inhibitor of apoptosis protein-1 (cIAP1) expression

COc1nccnc1NS(=O)(=O)c1ccc(NC(=O)/C=C/c2ccc([N+](=O)[O-])s2)cc1 [necrosulfonamide]
suppression of FG-4592-induced cell death (HT-29 cells [7]; 10 μM necrosulfonamide, 48 h, n = 3): can also suppress cell death induced by treatment with FG-4592 in HT-29 cells

[Cl][Co][Cl] [CoCl2, cobalt chloride]
hallmarks of RIPK1, RIPK3 and MLKL activation, inhibitor alone [1]: showed the hallmarks of RIPK1, RIPK3 and MLKL activation
concentration needed to activate RIPK1 and necroptosis [1]: Only high concentrations
RIPK1 proline hydroxylation (pan-hydroxylation antibody) [12]: could be blocked
